Measurements from ChEMBL document CHEMBL1148287, “Design of potent, selective, and orally bioavailable inhibitors of cysteine protease cathepsin k” (J Med Chem, 2004).
Values belong to the molecule of their own block, whether it stands above or below them.

Legend:
Cathepsin K [1] = target: T1, Cathepsin K (Homo sapiens, UniProt P43235); experiment: Concentration required to inhibit 50% of cysteine protease cathepsin K of human
T1 sequence (P43235 whole entry): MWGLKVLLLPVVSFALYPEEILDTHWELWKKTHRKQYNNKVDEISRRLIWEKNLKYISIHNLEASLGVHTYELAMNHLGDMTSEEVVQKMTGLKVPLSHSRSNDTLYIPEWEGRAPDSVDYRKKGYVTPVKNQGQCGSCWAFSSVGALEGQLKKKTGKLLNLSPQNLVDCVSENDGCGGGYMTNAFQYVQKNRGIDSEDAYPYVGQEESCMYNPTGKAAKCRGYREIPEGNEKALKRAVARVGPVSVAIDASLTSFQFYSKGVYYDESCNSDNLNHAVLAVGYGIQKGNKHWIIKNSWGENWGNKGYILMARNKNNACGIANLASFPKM
Summary of the method: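 Reactions were started by adding inhibitor plus substrate to enzyme. AMC fluorescence (ex 360/em 440) progress curves were followed over 2.3 h at varied inhibitor concentrations. IC50 was fitted as rate = Vmax/(1+[I]/IC50).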

Cathepsin K [2] = target: T2, Cathepsin K (Rattus norvegicus, UniProt O35186); experiment: Inhibition of cysteine protease cathepsin K of rat
T2 sequence (O35186 whole entry): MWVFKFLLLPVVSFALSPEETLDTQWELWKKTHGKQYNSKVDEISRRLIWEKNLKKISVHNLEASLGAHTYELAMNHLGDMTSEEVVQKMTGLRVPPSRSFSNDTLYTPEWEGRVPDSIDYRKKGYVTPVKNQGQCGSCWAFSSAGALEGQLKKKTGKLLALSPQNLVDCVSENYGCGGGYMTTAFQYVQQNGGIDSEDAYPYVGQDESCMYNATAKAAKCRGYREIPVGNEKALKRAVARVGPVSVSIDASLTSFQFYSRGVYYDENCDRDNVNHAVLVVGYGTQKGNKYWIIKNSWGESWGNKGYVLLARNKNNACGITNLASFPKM

[3] = Selectivity as ratio between IC50 against Cathepsin B and IC50 against Cathepsin K
Summary of the method: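 Human liver cathepsin B and recombinant human cathepsin K were each run with Cbz-Phe-Arg-AMC at 10 μM final (Km 400 and 70 μM). Both used pH 5.5 acetate/DTT/NaCl buffer, 10% DMSO, 30 °C and a 2.3 h fluorescence progress-curve read (ex 360/em 440). IC50s were fitted from rate vs [I], and the ratio of the two IC50s was taken.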

[4] = target: Cathepsin (H and K) (Homo sapiens) (UniProt P09668+P43235); experiment: Selectivity for Cathepsins H and K, ratio of IC50; type: protein assay
Chain of Cathepsin (H and K) (Homo sapiens) (P09668 whole entry, looked up, one chain of several): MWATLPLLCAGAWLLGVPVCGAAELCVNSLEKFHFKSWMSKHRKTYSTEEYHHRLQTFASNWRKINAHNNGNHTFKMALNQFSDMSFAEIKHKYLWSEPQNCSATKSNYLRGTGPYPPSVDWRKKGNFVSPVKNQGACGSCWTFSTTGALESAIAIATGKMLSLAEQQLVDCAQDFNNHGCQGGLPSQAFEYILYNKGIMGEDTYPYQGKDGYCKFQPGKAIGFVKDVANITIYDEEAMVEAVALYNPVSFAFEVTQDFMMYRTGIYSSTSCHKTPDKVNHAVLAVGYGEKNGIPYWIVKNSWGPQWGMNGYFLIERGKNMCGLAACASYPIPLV
Summary of the method: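 Human liver cathepsin H was run with L-Arg-β-naphthalamide at 50 μM final (Km 195 μM), read at ex 340/em 420. Human cathepsin K used Cbz-Phe-Arg-AMC at 10 μM, read at ex 360/em 440. Both were at pH 5.5 with DTT/NaCl and 10% DMSO at 30 °C, with 2.3 h progress curves. IC50s were fitted from rate vs [I] and ratioed.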

[5] = Selectivity as ratio between IC50 against Cathepsin L and IC50 against Cathepsin K
Summary of the method: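 Both assays used pH 5.5 acetate/DTT/NaCl, 10% DMSO, 30 °C and AMC fluorescence progress curves over 2.3 h. IC50s were fitted from rate vs [I] and taken as a ratio.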

[6] = Selectivity ratio between IC50 against Cathepsin S and IC50 against Cathepsin K
Summary of the method: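 Recombinant human cathepsin S was run with Cbz-Val-Val-Arg-AMC at 10 μM final (Km >100 μM); human cathepsin K used Cbz-Phe-Arg-AMC at 10 μM. Both were in pH 5.5 sodium acetate with 10 mM DTT, 120 mM NaCl and 10% DMSO at 30 °C, with AMC fluorescence progress curves over 2.3 h. The ratio was taken from the fitted IC50s.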

Homo sapiens = species on record: Homo sapiens; experiment: Selectivity as ratio between IC50 against Cathepsin V and IC50 against Cathepsin K
Summary of the method: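 Conditions were pH 5.5 acetate buffer with 10 mM DTT, 120 mM NaCl and 10% DMSO at 30 °C, with fluorescence progress curves over 2.3 h. The IC50 fits gave the ratio.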

Rattus norvegicus = species on record: Rattus norvegicus; experiment: Volume of distribution in steady state was determined in rat; type: ADME, organism-based; settings: in vivo
Summary of the method: (§1)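 Rats were dosed iv into the femoral vein at 5 mg/kg or orally at 10 mg/kg, from a solution in 15% solutol/citrate buffer/0.1% ascorbic acid, pH 3.5. Blood was drawn from a jugular cannula before dosing and at 0.03–24 h, then clotted to serum. Samples were acetonitrile-precipitated with internal standard and analysed by LC-MS/MS (MRM). Parameters came from noncompartmental analysis.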

[7] = Area Under plasma concentration time curve in rat upon peroral administration; type: ADME, organism-based; settings: po; summary of the method: as §1
[8] = Half-life in rat; type: ADME, organism-based; settings: in vivo; summary of the method: as §1
[9] = Compound was tested for its cell permeability in the Madin-Darby canine kidney cell monolayer transport assay; type: ADME, Canis lupus familiaris; settings: dog, MDCK; read-out: Activity
[10] = Bioavailability in rat; type: ADME, organism-based; settings: in vivo; summary of the method: as §1
[11] = Peak plasma concentration in rat; type: ADME, organism-based; summary of the method: as §1
[12] = Percent instability was measured by Rat S9 liver […] metabolism assay, in vitro; type: ADME, Liver S9 fraction; settings: read-out: Activity
Summary of the method: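 Rat S9 liver metabolism, read as % metabolized after 1 h incubation at 37 °C, run in duplicate.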

[13] = Maximum time required to achieve Cmax was determined in rat; type: ADME, organism-based; settings: in vivo; summary of the method: as §1

SMILES: CCCC[C@H](NC(=O)OC(C(C)C)C(C)C)C(=O)C(=O)Nc1cc(C)[nH]n1
- Ratio [6]: 4.6

SMILES: CCCC[C@H](NC(=O)OC(C(C)C)C(C)C)C(=O)C(=O)Nc1cc(-c2ccccc2)[nH]n1
- Ratio [3]: 520
- Ratio [4]: 18
- Ratio [5]: 25
- Ratio [6]: 7
- Ratio (Homo sapiens): 20

SMILES: CCCC[C@H](NC(=O)OC(C(C)C)C(C)C)C(=O)C(=O)Nc1cc[nH]n1
- Vss (Rattus norvegicus): 15 L/kg
- AUC [7]: 1100 ng·h/mL
- half-life [8]: 11.7 h
- Papp [9]: 48 ×10⁻⁶ cm/s
- bioavailability [10]: 41%
- Cmax [11]: 370 ng/mL
- metabolised [12]: 77%
- Tmax [13]: 0.25 h
- IC50 (Cathepsin K [1]): 0.77 nM
- IC50 (Cathepsin K [2]): 13 nM
- Ratio [3]: 670
- Ratio [4]: 30
- Ratio [5]: 40
- Ratio [6]: 3
- Ratio (Homo sapiens): 21

SMILES: CC(C)C(OC(=O)NCC(=O)C(=O)NCc1cccs1)C(C)C
- IC50 (Cathepsin K [1]): 12000 nM

SMILES: CCCC[C@H](NC(=O)OC(C(C)C)C(C)C)C(=O)C(=O)Nc1ccccn1
- AUC [7]: 2700 ng·h/mL
- half-life [8]: 2.17 h
- Papp [9]: 21 ×10⁻⁶ cm/s
- bioavailability [10]: 58%
- Cmax [11]: 1400 ng/mL
- metabolised [12]: 63%
- Tmax [13]: 0.25 h
- IC50 (Cathepsin K [1]): 32 nM

SMILES: CC(C)C(OC(=O)N[C@@H](C)C(=O)C(=O)NCc1cccs1)C(C)C
- IC50 (Cathepsin K [1]): 360 nM

SMILES: CCCC[C@H](NC(=O)OC(C(C)C)C(C)C)C(=O)C(=O)Nc1ccnn1CC
- IC50 (Cathepsin K [1]): 26 nM
- IC50 (Cathepsin K [2]): 1500 nM

SMILES: CCCC[C@H](NC(=O)OC(C(C)C)C(C)C)C(=O)C(=O)Nc1[nH]ncc1C(=O)OCC
- IC50 (Cathepsin K [1]): 1.7 nM
- Ratio [6]: 3.6

SMILES: CCCC[C@H](NC(=O)OC(C(C)C)C(C)C)C(=O)C(=O)Nc1[nH]ncc1Br
- IC50 (Cathepsin K [1]): 0.24 nM
- Ratio [6]: 4.2

SMILES: CCCC[C@H](NC(=O)OC(C(C)C)C(C)C)C(=O)C(=O)Nc1[nH]ncc1C#N
- IC50 (Cathepsin K [1]): 0.91 nM
- Ratio [6]: 3.6

The remaining molecules from weak to strong by IC50 (Cathepsin K [1]), led by results:

- AUC [7]: 920 ng·h/mL
- half-life [8]: 2.83 h
- bioavailability [10]: 15%
- Cmax [11]: 690 ng/mL
- metabolised [12]: 96%
- Tmax [13]: 0.633 h
- IC50 (Cathepsin K [1]): 83 nM
SMILES: CCCC[C@H](NC(=O)OC(C(C)C)C(C)C)C(=O)C(=O)Nc1nncs1

- AUC [7]: 750 ng·h/mL
- half-life [8]: 2.17 h
- Papp [9]: 23 ×10⁻⁶ cm/s
- bioavailability [10]: 18%
- Cmax [11]: 170 ng/mL
- metabolised [12]: 98%
- Tmax [13]: 0.167 h
- IC50 (Cathepsin K [1]): 40 nM
SMILES: CCCC[C@H](NC(=O)OC(C(C)C)C(C)C)C(=O)C(=O)Nc1nccs1

- AUC [7]: 1800 ng·h/mL
- half-life [8]: 4 h
- Papp [9]: 49 ×10⁻⁶ cm/s
- bioavailability [10]: 28%
- Cmax [11]: 970 ng/mL
- metabolised [12]: 99%
- Tmax [13]: 0.633 h
- IC50 (Cathepsin K [1]): 32 nM
- IC50 (Cathepsin K [2]): 1700 nM
- Ratio [3]: > 400
- Ratio [4]: > 400
- Ratio [5]: 250
- Ratio [6]: 91
- Ratio (Homo sapiens): 50
SMILES: CCCC[C@H](NC(=O)OC(C(C)C)C(C)C)C(=O)C(=O)Nc1ccnn1C

- IC50 (Cathepsin K [1]): 25 nM
- IC50 (Cathepsin K [2]): 470 nM
- Ratio [3]: > 500
- Ratio [4]: > 500
- Ratio [5]: 44
- Ratio [6]: 5.4
- Ratio (Homo sapiens): 19
SMILES: CCCC[C@H](NC(=O)OC(C(C)C)C(C)C)C(=O)C(=O)Nc1ccnn1-c1ccncc1

- IC50 (Cathepsin K [1]): 20 nM
- IC50 (Cathepsin K [2]): 1100 nM
SMILES: CCCC[C@H](NC(=O)OC(C(C)C)C(C)C)C(=O)C(=O)Nc1ccnn1C1CCCC1

- IC50 (Cathepsin K [1]): 15 nM
- IC50 (Cathepsin K [2]): 790 nM
SMILES: CCCC[C@H](NC(=O)OC(C(C)C)C(C)C)C(=O)C(=O)Nc1ccnn1-c1ccccc1

- IC50 (Cathepsin K [1]): 9.2 nM
SMILES: CCCC[C@H](NC(=O)OC(C(C)C)C(C)C)C(=O)C(=O)NCc1cccs1

- IC50 (Cathepsin K [1]): 5.1 nM
SMILES: CCCC[C@H](NC(=O)OC(C(C)C)C(C)C)C(=O)C(=O)Nc1ccon1

- IC50 (Cathepsin K [1]): 4.8 nM
SMILES: CCCC[C@H](NC(=O)OC(C(C)C)C(C)C)C(=O)C(=O)Nc1cc2ccccc2cn1

- IC50 (Cathepsin K [1]): 2.54 nM
SMILES: CCCC[C@H](NC(=O)OC(C(C)C)C(C)C)C(=O)C(=O)N[C@H](C)c1ccccc1

- IC50 (Cathepsin K [1]): 0.26 nM
- Ratio [6]: 2.3
SMILES: CCCC[C@H](NC(=O)OC(C(C)C)C(C)C)C(=O)C(=O)Nc1[nH]nc2cccc(F)c12
